Laboratory results from ChEMBL document CHEMBL1944526, “Diamine and aminoalcohol derivatives active against Trypanosoma brucei” (Bioorg Med Chem Lett, 2012).
pEC50: −log10 of the molar value. The source made the active and inactive calls. The calls are words filed in the database; no cut-off is given here.

Columns and labels:
[1] = system: Trypanosoma brucei rhodesiense; experiment: Antitrypanosomal activity against bloodstream form of Trypanosoma brucei rhodesiense EATRO3 after 72 hrs by alamar blue assay; type: functional, organism-based; conditions: EATRO3, 72 h
Summary of the method: (§1)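 Bloodstream-form parasites were grown in HMI-9 with 20% heat-inactivated FBS at 37 °C and 5% CO2. They were seeded at 2 × 10^3 cells/ml (T. b. rhodesiense EATRO3) or 2 × 10^4 cells/ml (T. b. gambiense ELIANE) and exposed to a compound dilution series for 72 h. Untreated cells with matching DMSO served as controls. Alamar Blue fluorescence was read at ex 550/em 590 nm, and EC50 was derived from it.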

[2] = system: Trypanosoma brucei gambiense; experiment: Antitrypanosomal activity against bloodstream form of Trypanosoma brucei gambiense ELIANE after 72 hrs by alamar blue assay; type: functional, organism-based; summary of the method: as §1
[3] = Selectivity index, ratio of CC50 for african green monkey Vero cells to EC50 for Trypanosoma brucei gambiense ELIANE; type: toxicity, cell-based; conditions: read-out: Ratio CC50/EC50
Summary of the method: (§2)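 Vero cells were grown in DMEM with 10% heat-inactivated FBS and seeded at 5 × 10^4 cells/ml. They were exposed to 4–35 (units as printed unclear) compound concentrations for 72 h at 37 °C and 5% CO2. CC50 came from Alamar Blue fluorescence (ex 550/em 590 nm). SI = CC50 (Vero) / EC50 (parasite, 72 h Alamar Blue assay).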

[4] = system: Trypanosoma brucei rhodesiense; experiment: Antitrypanosomal activity against bloodstream form of Trypanosoma brucei rhodesiense EATRO3 assessed as alteration of flagellar pocket at […] after 24 hrs by microscopic analysis; type: functional, organism-based
Summary of the method: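 Live bloodstream-form T. b. rhodesiense EATRO3, cultured in HMI-9 with 20% heat-inactivated FBS at 37 °C and 5% CO2, were treated for 24 h. Flagellar pocket morphology was imaged with Nomarski optics and compared against untreated parasites.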

[5] = Selectivity index, ratio of CC50 for african green monkey Vero cells to EC50 for Trypanosoma brucei rhodesiense EATRO3; type: toxicity, cell-based; conditions: read-out: Ratio CC50/EC50; summary of the method: as §2

Compound	pEC50 [1]	selectivity ratio [5]	also measured
N=C(N)c1ccc(OCCCCCOc2ccc(C(=N)N)cc2)cc1	8.43	–	–
CCCCCCCCCCCCCCC(CNCCCCCC)NC(=O)OC(C)(C)C (racemic)	< 5.60	–	–
CCCCCCCCCCCCCCC(CNC(=O)CCC(=O)O)NC(=O)OC(C)(C)C (racemic)	< 5.60	–	–
CCCCCCCCCCC(CO)NCC (racemic)	5.96	–	–
CCCCCCCCCCCCCCCCC(CO)NCC (racemic)	6.23	27.7	pEC50 [2]: 6.35; selectivity ratio [3]: 35.9; Activity [4]: Active
CCCCCCCCCCCCCCC(O)CNCCCCCC (racemic)	< 5.60	–	–
CCCCCCCCCCCCCCC(O)CNC(C)C (racemic)	6.36	27.1	pEC50 [2]: 6.48; selectivity ratio [3]: 35.8; Activity [4]: Active
CCCCCCCCCCCCCCC(O)CN(CC)CC (racemic)	5.70	19.9	–
CCCCCCCCCCCCCCC(O)CN1CCN(C)CC1 (racemic)	6.28	23.7	pEC50 [2]: 6.37; selectivity ratio [3]: 28.8; Activity [4]: Active
CCCCCCCCCCCCCCC(O)CN1CCN(CCCC)CC1 (racemic)	5.75	–	–
CCCCCCCCCCCCCCC(O)CN1CCOCC1 (racemic)	< 5.60	–	–
CCCCCCCCCCCCCCC(CO)NCCCC (racemic)	6.09	–	–
CCCCCCCCCCCCCCC(CNCC)NC(=O)OC(C)(C)C (racemic)	6.15	38.8	–
CCCCCCCCCCCCCCC(N)CO (racemic)	< 5.60	–	–
CCCCCCCCCCCCCCC(COCc1ccccc1)NC(=O)CCC(=O)O (racemic)	< 5.60	–	–
CCCCCCCCCCCCCCC(CO)N(CC)CC (racemic)	6.14	–	–
CCCCCCCCCCCCCCC(O)CNC1CCCCC1 (racemic)	6.10	–	–
CCCCCCCCCCCCCCC(CN)NC(=O)OC(C)(C)C (racemic)	6.02	17	–
CCCCCCCCCCCCCCC(CO)NCC (racemic)	5.94	39.1	–
CCCCCCCCCCCCCCC(N)CNCC(=O)O (racemic)	< 5.60	–	–
CCCCCCCCCCCCCCC(CO)NC(=O)CCCC(=O)O (racemic)	< 5.60	–	–
Cc1ccc(C(=O)Nc2ccc(S(=O)(=O)O)c3cc(S(=O)(=O)O)cc(S(=O)(=O)O)c23)cc1NC(=O)c1cccc(NC(=O)Nc2cccc(C(=O)Nc3cc(C(=O)Nc4ccc(S(=O)(=O)O)c5cc(S(=O)(=O)O)cc(S(=O)(=O)O)c45)ccc3C)c2)c1 [SURAMIN]	6.73	–	–
